Converted amounts (≈) assume the structure as drawn. The source made the active and inactive calls. The rule behind the calls is not given here.
What was measured:
HUVEC [1] = assay: Inhibition of H2O2-induced oxidative damage in HUVECs preincubated for 24 hrs followed by H2O2 addition and measured after 2 hrs by MTT method; type: functional, cell-based; settings: Homo sapiens, time 26.0 hrs
Summary of the method: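 HUVECs were seeded and grown 24 h at 37 °C, 5% CO₂, then given compound (0.5, 5 or 20 μM) for 24 h. Control and model wells received serum-free medium instead. Model and treated wells were then exposed to 1 mM H₂O₂ for 2 h, followed by MTT for 4 h, DMSO, and absorbance at 570 nm. Trolox was the positive control; mean ± SD, n = 5.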

HUVEC [2] = assay: Cytotoxicity against HUVECs at 0.5 to 200 uM incubated for 24 hrs by MTT assay; type: toxicity, cell-based; settings: human, dose 0.5-200 µM
Summary of the method: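 HUVECs bought from ATCC; compounds given for 24 h, then MTT (5 mg/mL, 20 μL/well) added for 4 h. Formazan dissolved in DMSO and absorbance read at 570 nm. Medium-only and untreated-cell wells served as controls.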

Thoracic aorta [3] = assay: Vasodilation activity against KCl-induced Sprague-Dawley rat thoracic aorta vessels contraction at 20 uM; type: functional
Summary of the method: (§1)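 Aortic rings of about 2 mm from anesthetized SD rats mounted in Krebs solution at 37 °C under oxygen, preload 9.8 mN, equilibrated about 1 h. Rings contracted with 25 mM K⁺, then compound added cumulatively. Relaxation (%) = (maximum KCl tension − tension after compound)/(maximum KCl tension − preload). ADT-OH served as control; mean ± SD, n = 4.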

Thoracic aorta [4] = assay: Vasodilation activity against KCl-induced Sprague-Dawley rat thoracic aorta vessels contraction at 10 uM; type: functional; summary of the method: as §1
Thoracic aorta [5] = assay: Vasodilation activity against KCl-induced Sprague-Dawley rat thoracic aorta vessels contraction in presence of glyburide; type: functional, tissue-based
Thoracic aorta [6] = assay: Vasodilation activity against KCl-induced Sprague-Dawley rat thoracic aorta vessels contraction at 5 uM; type: functional; summary of the method: as §1
Thoracic aorta [7] = assay: Vasodilation activity against KCl-induced Sprague-Dawley rat thoracic aorta vessels contraction at 1 uM; type: functional; summary of the method: as §1
Thoracic aorta [8] = assay: Vasodilation activity against KCl-induced Sprague-Dawley rat thoracic aorta vessels contraction at 40 uM; type: functional; summary of the method: as §1
[9] = Cytotoxicity against mouse BMDM cells assessed as cell viability at 50 uM incubated for 24 hrs by MTT assay; type: toxicity, cell-based; settings: BMDM cells (bone marrow-derived macrophages), read-out: Activity
Summary of the method: (§2)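 Primary bone marrow macrophages taken from 6-week-old male C57 mice and cultured 6–7 days before use. Compounds dosed for 24 h, then MTT added for 4 h and formazan dissolved in DMSO; absorbance read at 570 nm. Triplicate wells; medium-only and untreated-cell controls; mean ± SD, n = 4.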

[10] = Water solubility of the compound after 20 mins by HPLC analysis; type: physicochemical
Summary of the method: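 Compound suspended in 1 mL water at room temperature, sonicated 20 min and passed through a 0.22 μm filter. Filtrate analyzed by HPLC (MeCN/water 95:5, 1.0 mL/min, UV 254 nm) and quantified against a standard curve of 0.5–500 μg/mL in MeOH.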

[11] = Induction of H2S release in phosphate buffer at 100 uM measured upto 150 mins under L-cysteine stimulated condition by microplate reader analysis; settings: 2.5 h
Summary of the method: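 Compound (100 μM) incubated with 1 mM L-cysteine in phosphate buffer at 37 °C, sampled at 0–150 min. Each sample quenched with zinc acetate and trichloroacetic acid, then N,N-dimethyl-p-phenylenediamine and FeCl₃ in HCl added. Absorbance read at 670 nm after 10 min; H₂S quantified against a NaHS standard curve (5–150 μM).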

RAW264.7 = assay: Lipid lowering activity in ox-LDL stimulated mouse RAW264.7 cells at 50 uM by oil red O staining based microscopic analysis; type: functional, cell-based
Summary of the method: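 RAW 264.7 cells allowed to adhere 2 h, then exposed to ox-LDL (50 μg/mL) plus compound (50 μM) for 24 h. Cells fixed in 4% paraformaldehyde, stained with oil red O, rinsed in 60% isopropanol and counterstained with hematoxylin. Oil red O-positive area percentage quantified microscopically; ANOVA used.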

[12] = Cytotoxicity against mouse BMDM cells assessed as cell viability at 100 uM incubated for 24 hrs by MTT assay; type: toxicity, cell-based; settings: BMDM cells (bone marrow-derived macrophages), read-out: Activity; summary of the method: as §2

| solubility at 20 min [10] [µg/mL] | Activity [11] [µM] | SMILES | inhibition (HUVEC [1]) | Activity (HUVEC [2]) | Activity (Thoracic aorta [3]) [%] | Activity (Thoracic aorta [4]) [%] | Activity (Thoracic aorta [5]) | Activity (Thoracic aorta [6]) [%] | Activity (Thoracic aorta [7]) [%] | Activity (Thoracic aorta [8]) [%] | viability at 24 h, 50 µM [9] [%] | Activity (RAW264.7) | viability at 24 h, 100 µM [12] [%] |
| --- | --- | --- | --- | --- | --- | --- | --- | --- | --- | --- | --- | --- | --- |
| – | – | Oc1ccc(-c2cc(=S)ss2)cc1 | Active | Non-Toxic | 61.69 | 42.24 | inactive | 5.39 | 3.08 | 75.01 | – | – | – |
| 40 (≈ 62.6 µM) | 100 | C=C[C@]1(C)CC[C@@H](C(=C)COC(=O)c2c(F)cccc2C(=O)OCCOc2ccc(-c3cc(=S)ss3)cc2)C[C@H]1C(=C)C | Active | Non-Toxic | 51.85 | 38.87 | Active | 25.08 | 18.12 | 61.41 | 193 | Active | 347 |
| – | 50 | NC(=S)c1ccc(O)cc1 | – | – | – | – | – | – | – | – | – | – | – |
| – | – | C=C[C@]1(C)CC[C@@H](C(=C)COC(=O)CCCCCC(=O)Oc2ccc(-c3nc(=O)ss3)cc2)C[C@H]1C(=C)C | – | – | 7.08 | 2.38 | – | 4.76 | -0.4 | 8.22 | 323 | Active | 391 |
| – | – | C=C[C@]1(C)CC[C@@H](C(=C)COC(=O)C(NC(=O)CCCCC2CCSS2)C(C)CC)C[C@H]1C(=C)C (stereo partly specified) | – | – | 1.21 | 2.19 | – | -8.16 | -5.9 | 14.47 | 208 | – | 268 |
| – | – | C=C[C@]1(C)CC[C@@H](C(=C)COCCCCCCOc2ccc(C(N)=S)cc2)C[C@H]1C(=C)C | – | – | 10.31 | 0.07 | – | 4.72 | 6.68 | 12.18 | 279 | – | 17.1 |
| – | – | C=C[C@]1(C)CC[C@@H](C(=C)COCCCCOc2ccc(C(N)=S)cc2)C[C@H]1C(=C)C | – | – | 15.38 | 17.37 | – | 4.13 | 4.61 | 30.23 | 163 | – | 14.9 |
| – | 100 | C=C[C@]1(C)CC[C@@H](C(=C)COC(=O)CCC(=O)OCCOc2ccc(-c3cc(=S)ss3)cc2)C[C@H]1C(=C)C | – | – | 12.67 | 11.63 | – | 6.87 | 1.27 | 12.14 | 264 | – | 349 |
| – | – | C=C[C@]1(C)CC[C@@H](C(=C)COC(=O)CCCCC2CCSS2)C[C@H]1C(=C)C (stereo partly specified) | – | – | 8.99 | 6.38 | – | -5.69 | -3.41 | 11.51 | 296 | – | 378 |
| – | – | C=C[C@]1(C)CC[C@@H](C(=C)COC(=O)CCC(=O)OCCOc2ccc(-c3nc(=O)ss3)cc2)C[C@H]1C(=C)C | – | – | 26.82 | 17.84 | – | 10.11 | -0.71 | 34.29 | 266 | Active | 254 |
| – | – | C=C[C@]1(C)CC[C@@H](C(=C)C)C[C@H]1C(=C)COC(=O)C(NC(=O)CCC(=O)OCCOc1ccc(-c2cc(=S)ss2)cc1)C(C)CC (stereo partly specified) | – | – | 7.93 | 6.75 | – | 2.75 | 0.64 | 13 | 269 | – | 272 |
